This note sets out measurements from ChEMBL document CHEMBL1152812, “Novel trans-2-aryl-cyclopropylamine analogues as potent and selective dipeptidyl peptidase IV inhibitors” (Bioorg Med Chem, 2009).

For data set [1], the target named is T1, Dipeptidyl peptidase 8 (Homo sapiens, UniProt Q6V1X1). Put plainly: Inhibition of human DPP8.
Target sequence in this assay (Q6V1X1 whole entry): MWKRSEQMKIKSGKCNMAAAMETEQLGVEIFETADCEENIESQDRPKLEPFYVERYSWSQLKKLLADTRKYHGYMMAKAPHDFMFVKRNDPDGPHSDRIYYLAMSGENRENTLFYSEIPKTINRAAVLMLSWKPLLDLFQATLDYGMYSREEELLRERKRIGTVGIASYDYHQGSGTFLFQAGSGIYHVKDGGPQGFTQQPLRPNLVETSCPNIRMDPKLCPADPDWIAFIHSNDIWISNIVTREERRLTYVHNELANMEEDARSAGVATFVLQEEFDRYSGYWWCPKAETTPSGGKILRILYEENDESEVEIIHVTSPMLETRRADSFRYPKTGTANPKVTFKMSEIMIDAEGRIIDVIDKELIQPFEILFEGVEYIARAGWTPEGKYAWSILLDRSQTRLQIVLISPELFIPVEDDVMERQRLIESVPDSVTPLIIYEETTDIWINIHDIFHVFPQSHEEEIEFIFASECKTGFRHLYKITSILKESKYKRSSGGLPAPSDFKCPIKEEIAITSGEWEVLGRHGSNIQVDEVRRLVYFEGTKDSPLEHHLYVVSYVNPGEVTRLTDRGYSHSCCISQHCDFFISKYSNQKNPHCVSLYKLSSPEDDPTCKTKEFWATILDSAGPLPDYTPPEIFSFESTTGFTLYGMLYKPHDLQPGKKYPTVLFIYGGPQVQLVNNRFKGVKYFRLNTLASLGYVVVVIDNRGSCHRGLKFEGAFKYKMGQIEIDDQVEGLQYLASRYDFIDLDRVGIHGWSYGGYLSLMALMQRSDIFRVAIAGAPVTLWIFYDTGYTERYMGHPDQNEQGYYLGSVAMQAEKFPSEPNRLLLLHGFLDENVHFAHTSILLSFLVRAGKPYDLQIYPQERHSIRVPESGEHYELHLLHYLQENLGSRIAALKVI
Data set [2] concerns the target Dipeptidyl peptidase 2 (Homo sapiens, UniProt Q9UHL4). Put plainly: Inhibition of human DPP2.
Data set [3] concerns Rattus norvegicus. Briefly: Inhibition of DPP4 in Wistar rat plasma at 10 mg/kg, po after 24 hrs. It counts as functional, organism-based. More on the design: dose 10 mg/kg. A digest of the protocol: (§1)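 Adult male Wistar rats (n = 4–6/group) given a single oral gavage of 10 mg/kg in 0.5% methyl cellulose. Tail-vein blood (25–50 µl) taken at timed points and plasma kept frozen. Plasma (10 µl) mixed with 150 µM Gly-Pro-AMC in 25 mM Tris-HCl pH 7.4, 140 mM NaCl, 10 mM KCl, 0.1% BSA. Fluorescence read at ex 390/em 460 nm. Activity in U/mL; mean ± SEM.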

Data set [4] has as its system Mus musculus. Briefly: Reduction in glucose excursion in C57BL/6J lean mouse at 3 mg/kg, po pretreated 30 mins before glucose challenge measured after 120 mins by oral glucose tolerance test relative to control. The class given is functional, organism-based. Details: dose 3 mg/kg. A digest of the protocol:
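Fasted overnight: adult male C57BL/6 mice (20–25 g, 6–8 weeks old, n = 6/group), grouped by tail-vein glucometer reading. Oral gavage of test agent in distilled water at −30 min (1, 3 or 10 mg/kg), then 3 g/kg oral glucose (400 mg/mL) at 0 min.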

In data set [5] the target is T2, Prolyl endopeptidase FAP (Homo sapiens, UniProt Q12884).
T2 sequence (Q12884 whole entry): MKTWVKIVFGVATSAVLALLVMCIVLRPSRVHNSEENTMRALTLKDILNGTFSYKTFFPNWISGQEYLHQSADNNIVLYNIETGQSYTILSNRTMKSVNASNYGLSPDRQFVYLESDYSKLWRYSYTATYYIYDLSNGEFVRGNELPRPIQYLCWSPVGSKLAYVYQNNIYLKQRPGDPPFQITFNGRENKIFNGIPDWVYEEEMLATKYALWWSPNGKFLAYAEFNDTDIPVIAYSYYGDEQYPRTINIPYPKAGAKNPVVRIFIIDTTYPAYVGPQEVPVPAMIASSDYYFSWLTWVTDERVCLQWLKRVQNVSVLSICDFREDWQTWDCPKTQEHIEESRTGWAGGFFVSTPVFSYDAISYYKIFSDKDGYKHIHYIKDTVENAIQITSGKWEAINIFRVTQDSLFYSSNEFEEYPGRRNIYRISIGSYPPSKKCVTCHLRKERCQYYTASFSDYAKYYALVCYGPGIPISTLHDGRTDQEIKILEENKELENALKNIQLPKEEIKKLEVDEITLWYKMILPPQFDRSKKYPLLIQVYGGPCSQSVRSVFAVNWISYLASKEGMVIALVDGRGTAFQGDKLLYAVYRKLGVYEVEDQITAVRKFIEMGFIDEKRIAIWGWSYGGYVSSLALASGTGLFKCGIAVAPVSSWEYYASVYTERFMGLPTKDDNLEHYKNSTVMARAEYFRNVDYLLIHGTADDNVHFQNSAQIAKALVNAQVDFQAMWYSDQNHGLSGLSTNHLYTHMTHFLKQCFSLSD
Put plainly: Inhibition of human FAP.

The test system of data set [6] is Rattus norvegicus. Briefly: Inhibition of DPP4 in Wistar rat plasma at 10 mg/kg, po after 8 hrs. The class given is functional. A digest of the protocol: as §1
The test system of data set [7] is Rattus norvegicus. Put plainly: Inhibition of DPP4 in Wistar rat plasma at 10 mg/kg, po within 30 mins. The class given is functional. Conditions: 0.5 h. In outline: as §1
The target in data set [8] is T1, Dipeptidyl peptidase 8. Briefly: Inhibition of human DPP8 at 20 uM.
Target sequence in this assay (Q6V1X1 whole entry, looked up): as the sequence (Q6V1X1 whole entry) above
A short description of data set [9]: Plasma clearance in rat at 5 mg/kg, iv or 10 mg/kg, po. It counts as ADME, organism-based. A digest of the protocol: (§2)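 Rat pharmacokinetics after dosing at 5 mg/kg iv and 10 mg/kg po. Parameters derived: plasma clearance, oral Cmax, oral half-life, dose-normalised oral AUC and oral bioavailability (F).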
Data set [10] in a line: Cmax in rat at 10 mg/kg, po. It counts as ADME, organism-based. Details: dose 10 mg/kg, route oral. Conditions: in vivo. A digest of the protocol:
as §2

The test system of data set [11] is Rattus norvegicus. Briefly: (§3) Oral bioavailability in rat at 10 mg/kg, po. Particulars: in vivo. It counts as ADME, organism-based. In outline:
as §2

Data set [12] in a line: Half life in rat at 10 mg/kg, po. Particulars: in vivo. It counts as ADME, organism-based. Details: dose 10 mg/kg, route oral. A digest of the protocol: as §2
Data set [13] is described as follows: as §3. The class given is ADME, organism-based. Particulars: in vivo. A digest of the protocol: as §2
Data set [14] can be described thus: Half life in rat at 25 mg/kg, po. It counts as ADME, organism-based. Details: dose 25 mg/kg, route oral. Conditions: in vivo. In outline: (§4)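 Rat pharmacokinetics after dosing at 5 mg/kg iv and 25 mg/kg po. Parameters derived: plasma clearance, oral Cmax, oral half-life, dose-normalised oral AUC and oral bioavailability (F).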
The nature of data set [15]: Cmax in rat at 25 mg/kg, po. More on the design: dose 25 mg/kg, route oral. The class given is ADME, organism-based. Particulars: in vivo. In outline: as §4
A short description of data set [16]: Plasma clearance in rat at 5 mg/kg, iv or 25 mg/kg, po. It counts as ADME, organism-based. In outline:
as §4

Data set [17] can be described thus: Oral bioavailability in rat at 25 mg/kg, po. The class given is ADME, organism-based. Conditions: in vivo. In outline:
as §4

The target of data set [18] is hERG (KCNH2) (Homo sapiens, UniProt Q12809). Put plainly: Inhibition of human ERG at 10 uM. A digest of the protocol:
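hERG binding; percent inhibition at a test concentration of 10 µM.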

Calls of active or inactive are those of the source. The rule behind the calls is not given here. Where only a bound is given, the exact number is not on record here.

Chain of hERG (KCNH2) (Q12809 whole entry): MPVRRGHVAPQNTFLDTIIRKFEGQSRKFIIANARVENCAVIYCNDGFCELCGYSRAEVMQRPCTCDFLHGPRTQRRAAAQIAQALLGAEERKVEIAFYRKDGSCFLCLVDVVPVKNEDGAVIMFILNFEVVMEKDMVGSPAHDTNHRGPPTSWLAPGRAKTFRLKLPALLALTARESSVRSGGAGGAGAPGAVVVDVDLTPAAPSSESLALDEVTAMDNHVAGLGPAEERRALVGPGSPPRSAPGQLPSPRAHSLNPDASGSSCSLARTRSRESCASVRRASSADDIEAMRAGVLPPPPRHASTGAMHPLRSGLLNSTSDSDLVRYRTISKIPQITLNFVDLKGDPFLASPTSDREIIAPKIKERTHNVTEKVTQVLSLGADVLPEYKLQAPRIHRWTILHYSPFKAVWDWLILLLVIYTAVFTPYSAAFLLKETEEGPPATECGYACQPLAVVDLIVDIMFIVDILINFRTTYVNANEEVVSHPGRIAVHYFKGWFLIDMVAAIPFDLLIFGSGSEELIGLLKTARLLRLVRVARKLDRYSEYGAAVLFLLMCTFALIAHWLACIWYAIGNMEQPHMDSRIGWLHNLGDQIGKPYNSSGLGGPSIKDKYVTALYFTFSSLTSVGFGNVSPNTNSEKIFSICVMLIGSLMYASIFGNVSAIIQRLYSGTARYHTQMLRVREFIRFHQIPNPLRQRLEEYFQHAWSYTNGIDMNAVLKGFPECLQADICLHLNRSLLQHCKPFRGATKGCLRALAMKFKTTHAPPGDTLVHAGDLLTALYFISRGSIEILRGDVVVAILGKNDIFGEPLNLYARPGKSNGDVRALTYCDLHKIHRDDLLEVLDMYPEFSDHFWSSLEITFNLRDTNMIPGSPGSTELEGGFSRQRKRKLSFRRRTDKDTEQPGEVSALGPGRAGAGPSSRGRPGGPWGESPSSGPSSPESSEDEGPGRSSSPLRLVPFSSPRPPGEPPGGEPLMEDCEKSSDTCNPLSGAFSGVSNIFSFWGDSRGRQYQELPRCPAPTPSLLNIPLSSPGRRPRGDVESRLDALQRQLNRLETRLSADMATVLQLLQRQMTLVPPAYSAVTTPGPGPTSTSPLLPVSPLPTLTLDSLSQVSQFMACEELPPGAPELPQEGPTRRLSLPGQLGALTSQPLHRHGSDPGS

Regarding `CCOc1cccc([C@H]2C[C@@H]2NC(=O)CC(C)(C)NCC(=O)N2C[C@@H](F)C[C@H]2C#N)c1`, the IC50 in data set [1] and in data set [2] was over 20 µM in each case.
As for `N[C@@H](CC(=O)N1CCn2c(nnc2C(F)(F)F)C1)Cc1cc(F)c(F)cc1F`, in data set [3], the outcome was inactive. In addition, the outcome in [4] was Active.
Consider `CC(C)(CC(=O)N[C@H]1C[C@@H]1c1cc(F)cc(F)c1)NCC(=O)N1CCC[C@H]1C#N`, for which the IC50 in data set [1], in data set [5] and in [2] was over 20 µM in each case.
In the case of `CC(C)(CC(=O)N[C@H]1C[C@@H]1c1ccccc1)NCC(=O)N1CCC[C@H]1C#N`, the results for the IC50 in data set [1], in data set [5] and in data set [2] were over 20 µM, over 20 µM and 16 µM, respectively.
For `CC(C)(CC(=O)N[C@H]1C[C@@H]1c1cccc(OC(F)(F)F)c1)NCC(=O)N1CCC[C@H]1C#N`, the half-inhibitory concentration (IC50) in data set [1], in [5] and in data set [2] was over 20 µM in each case.
For `Cc1ncsc1[C@H]1C[C@@H]1NC(=O)CC(C)(C)NCC(=O)N1C[C@@H](F)C[C@H]1C#N`, the inhibition in vivo at 10 mg/kg in data set [6] came out at 30%; in data set [7], 60%. Further, the IC50 in data set [1], in data set [5] and in data set [2] was over 20 µM in each case. For the same molecule, in data set [8], the inhibition was determined as 23%.
On to `CC(C)(CC(=O)N[C@H]1C[C@@H]1c1cccc(OC(F)(F)F)c1)NCC(=O)N1C[C@@H](F)C[C@H]1C#N`, for which the IC50 in [1], in [5] and in [2] was over 20 µM each time.
On to `CC(C)(CC(=O)N[C@H]1C[C@@H]1c1cccc(F)c1)NCC(=O)N1CCC[C@H]1C#N`, for which the IC50 in data set [1], in data set [5] and in data set [2] was over 20 µM throughout.
On to `CC(C)(CC(=O)N[C@H]1C[C@@H]1c1ccc(F)cc1)NCC(=O)N1CCC[C@H]1C#N`, for which the IC50 in [1], in data set [5] and in [2] was over 20 µM throughout.
With `CC(C)(CC(=O)N[C@H]1C[C@@H]1c1cccc(C(F)(F)F)c1)NCC(=O)N1CCC[C@H]1C#N`, the IC50 in data set [1], in data set [5] and in data set [2] was over 20 µM in each case.
Take `CC(C)(CC(=O)N[C@H]1C[C@@H]1c1cccc(Cl)c1)NCC(=O)N1CCC[C@H]1C#N` (stereo in doubt; 22): the IC50 in data set [1], in data set [5] and in [2] was over 20 µM throughout.
In the case of `CC(C)(CC(=O)N[C@H]1C[C@@H]1c1ccc(C(F)(F)F)cc1)NCC(=O)N1CCC[C@H]1C#N`, the IC50 in data set [1], in [5] and in [2] was over 20 µM each time.
Turning to `CC(C)(CC(=O)N[C@H]1C[C@@H]1c1ccc(Cl)cc1)NCC(=O)N1CCC[C@H]1C#N`, the IC50 in data set [1], in data set [5] and in data set [2] was over 20 µM in each case.
`COc1cccc([C@H]2C[C@@H]2NC(=O)CC(C)(C)NCC(=O)N2C[C@@H](F)C[C@H]2C#N)c1` showed a clearance in data set [9] of 124 mL/min/kg. The IC50 in data set [1], in [5] and in data set [2] was over 20 µM each time. In [10], this molecule came in with a Cmax of 898 ng/mL. The same molecule had a F in data set [11] of 194%. This molecule also had a half-life in data set [12] of 6.8 h.
For the molecule `CC(C)(CC(=O)N[C@H]1C[C@@H]1c1cccc(F)c1)NCC(=O)N1C[C@@H](F)C[C@H]1C#N`, the clearance in [9] was 55 mL/min/kg. The IC50 in data set [5] and in data set [2] was over 20 µM throughout. Also, the concentration in data set [10] peaked (Cmax) at 175 ng/mL. The bioavailability in [13] was determined as 29%. In data set [12], this molecule returned a half-life of 1.2 h.
Regarding `CC(C)(CC(=O)N[C@H]1C[C@@H]1c1cccc(Cl)c1)NCC(=O)N1CCC[C@H]1C#N` (stereo in doubt; 18k), the IC50 in [1], in data set [5] and in data set [2] was over 20 µM throughout.
With `COc1ccc([C@H]2C[C@@H]2NC(=O)CC(C)(C)NCC(=O)N2CCC[C@H]2C#N)cc1OC`, the IC50 in [1], in data set [5] and in data set [2] was over 20 µM throughout.
In data set [14], `COc1ccc([C@H]2C[C@@H]2NC(=O)CC(C)(C)NCC(=O)N2C[C@@H](F)C[C@H]2C#N)cc1` had a half-life of 5.3 h. Moreover, the IC50 in [1], in [5] and in data set [2] was over 20 µM each time. The molecule also registered a Cmax in data set [15] of 347 ng/mL. The clearance in [16] came to 20 mL/min/kg. In data set [17], this molecule displayed a bioavailability of 28%.
Turning to `CC(C)(CC(=O)N[C@H]1C[C@@H]1c1ccc(F)c(F)c1)NCC(=O)N1CCC[C@H]1C#N`, the IC50 in [1], in data set [5] and in data set [2] was over 20 µM each time.
For the molecule `CC(C)(CC(=O)N[C@@H]1C[C@H]1c1cccc(Cl)c1)NCC(=O)N1CCC[C@H]1C#N`, the values for the IC50 in data set [1], in data set [5] and in [2] were over 20 µM, over 20 µM and 17 µM, respectively.
Regarding `CC(C)(CC(=O)N[C@H]1C[C@@H]1c1cccnc1)NCC(=O)N1C[C@@H](F)C[C@H]1C#N`, the half-maximal inhibitory concentration (IC50) in data set [1], in data set [5] and in [2] was over 20 µM each time. The inhibition in [8] was found to be 17%.
As to `CC(C)(CC(=O)N[C@H]1C[C@@H]1c1ccccc1)NCC(=O)N1C[C@@H](F)C[C@H]1C#N`, the IC50 in data set [1], in [5] and in data set [2] was over 20 µM throughout.
For the molecule `CC(C)(CC(=O)N[C@@H]1C[C@H]1c1cccc(Cl)c1)NCC(=O)N1C[C@@H](F)C[C@H]1C#N`, the 50% inhibitory concentration (IC50) was over 20 µM in [5] and 5.2 µM in data set [2].
As to `CC(C)(CC(=O)N[C@H]1C[C@@H]1c1ccc(Cl)c(Cl)c1)NCC(=O)N1CCC[C@H]1C#N`, the IC50 in data set [1], in data set [5] and in data set [2] was over 20 µM in each case.
In the case of `CC(C)(CC(=O)N[C@H]1C[C@@H]1c1ccc(F)cc1F)NCC(=O)N1CCC[C@H]1C#N`, the IC50 in [1], in [5] and in [2] was over 20 µM throughout.
On to `CC(C)(CC(=O)N[C@H]1C[C@@H]1c1cccc(Cl)c1)NCC(=O)N1CC(F)(F)C[C@H]1C#N`, for which the half-life in [14] was 3.2 h. Also, the inhibition at 10 µM in [18] was 15%. The same molecule had a Cmax in data set [15] of 454 ng/mL. The IC50 in data set [2] was 0.59 µM. In addition, the clearance in data set [16] came out at 189 mL/min/kg. In data set [17], this molecule displayed a bioavailability of 53%.

A word on the IC50: it is the concentration at which inhibition is half-maximal. A high value points to weaker potency in that assay. Usually inhibition in vivo stands for the percentage by which the read-out fell short of the control. A high value points to a response far below the control. The term inhibition denotes the drop in the measured response relative to a control, in per cent. The term Cmax denotes the maximum level reached in the sampled fluid or tissue. The term half-life denotes how long it takes for the measured level to halve. Higher therefore signals slow loss. Usually bioavailability stands for dose-corrected exposure relative to a reference, in per cent. A low value points to little systemic uptake.
